The results in this text go back to ChEMBL document CHEMBL4513216, “Probing the Open Global Health Chemical Diversity Library for Multistage-Active Starting Points for Next-Generation Antimalarials” (ACS Infect Dis, 2020).

A short description of the data set: Toxicity liver stage against HepG2, at 10uM. Format: cell-based. Set-up: test concentration 10 uM, cell line HepG2-A16-CD81EGFP. Particulars: human, HepG2-A16-CD81EGFP cells; read-out: INHIBITION
The gist of the method:
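Uninfected HepG2-A16-CD81EGFP cells, 3 × 10^3 per well, 1536-well, plated on prespotted compound at 10 μM final, parasite-free screening media added to match infected plates; puromycin 10 μM positive, DMSO 0.5% negative; run in parallel with 48 h PbLuc assay at 37 °C, 5% CO2; viability by CellTiter-Glo luminescence, normalized to controls.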
Consider `Cc1noc(C)c1CNCc1nn(-c2ccccc2)c2c1CCC2`, for which the cytotoxicity at 10 µM came out at 1.83%.

Regarding `CC(=O)N1CCC(N2CCN3C(=O)N(c4ccccc4)C[C@H]3C2)CC1`, the cytotoxicity at 10 µM was 1.35%. For `Cc1nnc(C2CCN(C(=O)c3ccc(-n4cccc4)cc3)CC2)s1`, the cytotoxicity at 10 µM was found to be 6.4%. For `O=C1COc2ccc(Br)cc2CN1CC1CC1` the value was -3.46%; for `CC1(C)CC(=O)c2cnc3nc(N4CCCC4)[nH]c(=O)c3c2C1`, -2%; for `Cn1cnnc1S(=O)(=O)C1CCN(S(=O)(=O)c2c(Cl)cccc2Cl)CC1`, -14.2%.

With `CC(C)NC(=O)c1sccc1N(C)S(=O)(=O)c1ccc(Cl)cc1`, the cytotoxicity at 10 µM was determined as 9.22%. For `O=C1CC2(CCN(S(=O)(=O)c3cccs3)C2)CN1c1ccccc1` (configuration not stated), the cytotoxicity at 10 µM was 5.08%. On to `Cc1nc(CN2C(=O)C[C@@H]3[C@@H]2CCN3C(=O)C2CCOCC2)cs1`, for which the cytotoxicity at 10 µM was -10.8%. Consider `C[C@H]1C[C@@H]2CCN(C(=O)c3ccncn3)C[C@H]2O1`, for which the cytotoxicity at 10 µM is -18.4%. With `COCC(=O)NCCn1nc(-c2cc(C)oc2C)ccc1=O`, the cytotoxicity at 10 µM is -1.74%.

Consider `O=C(NC[C@]1(O)CCN(Cc2ccsc2)C[C@H]1O)c1c[nH]cn1`, for which the cytotoxicity at 10 µM was 0.514%. For `Cc1noc(C)c1C(=O)N[C@@H]1CC[C@@H](Oc2ccccc2)[C@@H]1O` the value was 0.395%. Regarding `CN(C)c1ncc(I)c(C2CCCCN2C)n1` (configuration not stated), the cytotoxicity at 10 µM was found to be 1.74%.

Take `O=C(NCc1ccc2c(c1)OCO2)[C@@H]1C=CCN1c1ncccn1`: the cytotoxicity at 10 µM was 0.146%. As to `Cc1cc(C)nc(Nc2ccc(C3CCCCN3)cn2)n1` (configuration not stated), the cytotoxicity at 10 µM came to 11.7%. Turning to `CC(=O)N[C@@H]1CN(S(=O)(=O)c2ccc(Cl)cc2)C[C@H]1O`, the cytotoxicity at 10 µM came to 7.03%. For the molecule `NC(=O)C1(Cc2ccc(-c3ccccc3)cc2)CCCNC1` (configuration not stated), the cytotoxicity at 10 µM came out at 0.772%. Regarding `CCNC(=O)C1(Cc2ccc(-c3ccccc3)cc2)CCCNC1` (configuration not stated), the cytotoxicity at 10 µM is -3.73%. With `COCCS(=O)(=O)Nc1cc(Cl)ccn1`, the cytotoxicity at 10 µM is 2.62%. Then `CC(NC1(CNS(C)(=O)=O)CCOCC1)c1ccccc1` (configuration not stated), with 6.72%.

As for `CNC(=O)C(CC(C)C)NC(=O)c1cccc(-c2n[nH]c(C)n2)c1` (configuration not stated), the cytotoxicity at 10 µM turned out to be 9.04%. For the molecule `COc1ccc(Br)cc1CC(=O)Nc1cc(C)n[nH]1`, the cytotoxicity at 10 µM was -0.405%. On to `Cc1ccc(S(=O)(=O)N2CC(C)Oc3ncccc32)c(C)c1` (configuration not stated), for which the cytotoxicity at 10 µM came out at 5.35%. Then `O=C(Nc1cccnc1-n1cncn1)C1CCC1`, with -4.32%.

Turning to `CN(C(=O)NCC1(CN2CCOCC2)CCCCC1)C1CC1`, the cytotoxicity at 10 µM is -1.91%.

For `Cn1cc(-c2nc(CN3CCOC(Cn4cccn4)C3)cs2)cn1` (configuration not stated), the cytotoxicity at 10 µM is -4.04%. Consider `COc1c(C2CCCN2C(=O)c2cnn(C)c2C2CC2)c(C)nn1C` (configuration not stated), for which the cytotoxicity at 10 µM is -2.43%. For `Cc1ccccc1S(=O)(=O)CCOC(C)C`, the cytotoxicity at 10 µM turned out to be 0.456%. With `Cn1cc(CNc2ccc(F)c(N3CCCS3(=O)=O)c2)cn1`, the cytotoxicity at 10 µM is -12.8%. For `CN(CCN1CCOCC1)C(=O)C1(c2ccc(F)cc2F)CCC1`, the cytotoxicity at 10 µM was -6.68%. With `Cc1ccc(OC(C)CNC(=O)c2c[nH]nn2)cc1` (configuration not stated), the cytotoxicity at 10 µM was -0.0422%.

Turning to `FC(F)(F)c1ccnc(N2CCCN(C3CCOCC3)CC2)c1`, the cytotoxicity at 10 µM is -7.49%. As to `CCN(C(=O)CN1CCCC1c1ccc(OC)cc1)c1ccccc1C` (configuration not stated), the cytotoxicity at 10 µM was found to be 0.623%.

Take `CC(=O)N1CCc2ccc(S(=O)(=O)N3CCCCC3C)cc21` (configuration not stated): the cytotoxicity at 10 µM is -10.3%. In the case of `NS(=O)(=O)CCNC(=O)c1cc2cccc(F)c2o1`, the cytotoxicity at 10 µM was determined as 2.46%. In the case of `COc1ccccc1CC(C)(C)NC(=O)CN(C)C(C)C`, the cytotoxicity at 10 µM is 3.04%. `CC(C)(C)CC(=O)NCC(=O)NCC(O)c1ccc2ccccc2c1` (configuration not stated): the cytotoxicity at 10 µM turned out to be 9.73%. With `CN(C(=O)Nc1ccccn1)C1CCCN(c2ccccc2)C1=O` (configuration not stated), the cytotoxicity at 10 µM was -6.63%. As for `Cc1cc(C)nc(NC2CCOC3(CCCC3)C2)n1` (configuration not stated), the cytotoxicity at 10 µM was 7.93%. For the molecule `CCN(C(=O)CN(CC(N)=O)C(C)C)C1=CCCC1`, the cytotoxicity at 10 µM was 14.1%. Take `COCCCN1CCCN(C(C)C(=O)Nc2ccnn2C(C)C)CC1` (configuration not stated): the cytotoxicity at 10 µM was -8.8%. For `CC(NCC1=Cc2cc(Cl)ccc2OC1)c1nnc2n1CCCC2` (configuration not stated) the value was -11.4%; for `Cc1nn(C)c(N(C)C)c1CNCC(O)COc1ccc(F)cc1` (configuration not stated), 0.769%; for `CCOCCN1CCN(Cc2nnc(C3CC3)o2)CC1CC` (configuration not stated), -5.67%.

In the case of `CC(C)C1CN(C(=O)c2ccc(C(N)=O)cc2)CCS1` (configuration not stated), the cytotoxicity at 10 µM is -4.03%. Take `Cn1cc(CCNC(=O)NC2CCS(=O)(=O)C2)cn1` (configuration not stated): the cytotoxicity at 10 µM was -12.9%. For `COc1ccc(C2CCCN2C(=O)NCCNc2ncccn2)cc1` (configuration not stated) the value was -8.18%.

Consider `Cc1ccc(C(=O)O)cc1S(=O)(=O)Nc1nn(-c2ccccc2)cc1C`, for which the cytotoxicity at 10 µM is -8.84%.

`Cc1nn(C)c(C)c1C1CCCN1C(=O)c1ccc(Cl)o1` (configuration not stated): the cytotoxicity at 10 µM is -5.15%. With `FC(F)(F)CCc1ccnc(N2CCN(Cc3ccncc3)CC2)n1`, the cytotoxicity at 10 µM is -21.2%.

As for `Cc1nc(N(C)C)ncc1C(=O)NCCc1csc(-c2ccncc2)n1`, the cytotoxicity at 10 µM was 1.39%.

Take `CCC(=O)Nc1cccc(OCC(=O)N(C)Cc2cc(COC)[nH]n2)c1`: the cytotoxicity at 10 µM came out at 1.79%.

Consider `COc1cccc2c1OCC(C(=O)N1CCSCC1)C2` (configuration not stated), for which the cytotoxicity at 10 µM came to 1.88%. Then `CC1c2cccn2CCN1C(=O)CCc1nc(-c2ccccc2)no1` (configuration not stated), with 0.45%; and `O=S(=O)(NC1CCCN(c2ncccn2)C1)N1CCCCCC1` (configuration not stated), with 12.7%.

For `Fc1cccc(C2(CNC3CCSC3)CCOCC2)c1` (configuration not stated), the cytotoxicity at 10 µM is -1.86%. Turning to `O=c1cc(C2CCNCC2)nc(CCc2ccccn2)[nH]1`, the cytotoxicity at 10 µM was -0.226%.

In the case of `CCn1c(C2CCN(C(=O)CCc3cc(Cl)no3)CC2)nn(C)c1=O`, the cytotoxicity at 10 µM is -7.09%. `CSc1ccccc1C(C(=O)O)N(C)CC1CCOCC1` (configuration not stated): the cytotoxicity at 10 µM was 4.93%. Regarding `O=C(NCc1cc2n(n1)CCCNC2)c1cn2cc(Cl)ccc2n1`, the cytotoxicity at 10 µM is -10.1%. For `Cc1cc(C[C@@H]2COC[C@@H]2NC(=O)Cn2c(=O)oc3ccccc32)on1` the value was -14%. For `CN(Cc1ccc(F)cc1)[C@@H]1CN(C(=O)c2cccs2)C[C@H]1O`, the cytotoxicity at 10 µM came to 3.92%. For `Cc1ccc(F)cc1S(=O)(=O)Nc1ccc2c(C(=O)O)c[nH]c2c1` the value was -3.53%; for `CN(Cc1ccco1)C(=O)CN1CCOC(Cn2cncn2)C1` (configuration not stated), -7.36%. As to `CCc1c(C(=O)N2CCN(c3cnccn3)CC2)cnn1C(C)(C)C`, the cytotoxicity at 10 µM was -13%. As for `O=C(c1cc(C2CC2)[nH]n1)N1CCN(Cc2ccncc2)CC1`, the cytotoxicity at 10 µM is -10.9%. Then `CC1COCCN1Cc1nc(-c2ccc(F)cc2)no1` (configuration not stated), with -9.4%.

As for `CC(C)c1cnc(CN2CCCC(c3cc(C(N)=O)[nH]n3)C2)o1` (configuration not stated), the cytotoxicity at 10 µM was -13.5%. In the case of `CCC1c2ccsc2CCN1C(=O)NCCc1ccccn1` (configuration not stated), the cytotoxicity at 10 µM is -12.4%. Regarding `Cc1nc(C)c(CC(=O)Nc2nnc(C3CC3)s2)c(=O)[nH]1`, the cytotoxicity at 10 µM was -11.2%. Regarding `Fc1ccc(-c2nc(CN3CCCCC3Cn3cncn3)co2)cc1` (configuration not stated), the cytotoxicity at 10 µM is -8.18%. With `CCc1nc(CN2CCOC(Cn3nc(C)cc3C)C2)no1` (configuration not stated), the cytotoxicity at 10 µM worked out at 4.36%. For the molecule `O=C(CCc1ccc2c(c1)OCO2)N1CCCCC1Cn1cccn1` (configuration not stated), the cytotoxicity at 10 µM was -17.2%. With `Cc1cnn(CC2CCCCN2C(=O)c2cccc(C(N)=O)c2)c1` (configuration not stated), the cytotoxicity at 10 µM was -0.775%. As to `Cc1cnn(CC2CCCCN2C(=O)c2ccc(CN(C)C)cc2)c1` (configuration not stated), the cytotoxicity at 10 µM is -11.4%. For `Cc1cn2c(n1)CCC(NC(=O)c1cncnc1C)C2` (configuration not stated) the value was -3.56%; for `CCc1nc(C2CCCN2Cc2nnc(CC)o2)no1` (configuration not stated), -5.36%. As to `O=C(CN1CCN(c2ccc3nncn3n2)CC1)NC1CCCC1`, the cytotoxicity at 10 µM was -33.9%. Regarding `CCn1cnnc1CNC(=O)N1CCN(c2cccs2)CC1`, the cytotoxicity at 10 µM is -2.07%. For the molecule `COc1ccc(CC(=O)N2CCc3nnc(N(C)C)cc3C2)cc1F`, the cytotoxicity at 10 µM is -9.5%. Regarding `CCOCC(O)CN1CCN(C(=O)c2ccccc2Cl)CC1` (configuration not stated), the cytotoxicity at 10 µM is -1.96%. Then `Cc1cc(C2CCCN(CCc3ccccn3)C2)n[nH]1` (configuration not stated), with -10.4%. As to `O=C(c1ccn(-c2cccc(Cl)c2)n1)N1CCN(C2CC2)CC1`, the cytotoxicity at 10 µM was -7.03%. With `Cc1cc(C(=O)NCc2ccc(N3CCCC(C(N)=O)C3)cc2)no1` (configuration not stated), the cytotoxicity at 10 µM is -3.37%. With `CC(Cc1ccco1)NC(=O)Nc1cnn(CC(N)=O)c1` (configuration not stated), the cytotoxicity at 10 µM was 7.82%. As for `O=C(NCCn1ccnc1)NCC(c1ccco1)N1CCCCC1` (configuration not stated), the cytotoxicity at 10 µM was 3.44%. Regarding `CN(C)CCCN(Cc1ccco1)Cc1ccnn1C1CCCCO1` (configuration not stated), the cytotoxicity at 10 µM was -2.52%. On to `CCN(CC)CC1CN(CCc2ccccc2)Cc2nccn2C1` (configuration not stated), for which the cytotoxicity at 10 µM is -9.61%. Turning to `OC(CN1CCN(Cc2ccc(F)cc2)CC1)C1CC1` (configuration not stated), the cytotoxicity at 10 µM was -23.4%. Turning to `CNC(C(=O)OC)c1cc(F)ccc1F` (configuration not stated), the cytotoxicity at 10 µM is -1.07%.

Take `CN(C)CC(=O)N1CC2(CCN(C(=O)Nc3ccccc3)C2)C1`: the cytotoxicity at 10 µM was determined as 4.17%.

Take `O=C(CN1CCC[C@@H]1C(=O)O)NCCOc1cccc(C(F)(F)F)c1`: the cytotoxicity at 10 µM is -1.7%.

Turning to `NCC1CCCCN1C(=O)Cc1cccc(Br)c1` (configuration not stated), the cytotoxicity at 10 µM turned out to be 0.907%. Take `NCC1CCCCN1C(=O)Cc1ccc(F)c(F)c1` (configuration not stated): the cytotoxicity at 10 µM was -1.5%. Take `O=C(c1cnccn1)N1CCOCC2(CCN(C3CCOCC3)C2)C1` (configuration not stated): the cytotoxicity at 10 µM is -7.94%.

Consider `Cc1cc(CN2CCO[C@H]3[C@H](OCc4csc(C)n4)CC[C@@H]32)no1`, for which the cytotoxicity at 10 µM was 5.86%.
